Results: ChEMBL document CHEMBL4152188, “Design, synthesis and biological evaluation of C(4) substituted monobactams as antibacterial agents against multidrug-resistant Gram-negative bacteria” (Eur J Med Chem, 2018)
≈ marks a conversion by molar mass, not a printed value.

Key:
Type in all cases: functional
Klebsiella pneumoniae [1] = assay: Antibacterial activity against KPC-2 producing Klebsiella pneumoniae isolate 212232 after 18 hrs by CLSI broth microdilution method; settings: isolate 212232, 18 h
Klebsiella pneumoniae [2] = assay: Selectivity index, ratio of MIC for against KPC-2 producing Klebsiella pneumoniae isolate 209632 to MIC for against KPC-2 producing Klebsiella pneumoniae isolate 209632 in presence of BPL
Klebsiella pneumoniae [3] = assay: Selectivity index, ratio of MIC for against KPC-2 producing Klebsiella pneumoniae isolate 212229 to MIC for against KPC-2 producing Klebsiella pneumoniae isolate 212229 in presence of BPL
Klebsiella pneumoniae [4] = assay: Antibacterial activity against KPC-2 producing Klebsiella pneumoniae isolate 209632 after 18 hrs in presence of BPL by CLSI broth microdilution method; settings: isolate 209632, 18 h
Outline: (§1)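 CLSI broth microdilution against clinical isolates (ESBL E. coli, KPC-2 MDR K. pneumoniae, IMP-4 MDR P. aeruginosa; five per species). Iron limitation: Mueller-Hinton broth supplemented with 16 mg/liter 2,2'-bipyridyl to complex iron and induce iron uptake systems. Read-out: MIC.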

Klebsiella pneumoniae [5] = assay: Antibacterial activity against KPC-2 producing Klebsiella pneumoniae isolate 212423 after 18 hrs in presence of BPL by CLSI broth microdilution method; settings: isolate 212423, 18 h; outline: as §1
Pseudomonas aeruginosa [6] = assay: Antibacterial activity against IMP-4 producing Pseudomonas aeruginosa isolate 207272 after 18 hrs by CLSI broth microdilution method; settings: isolate 207272, 18 h
Klebsiella pneumoniae [7] = assay: Antibacterial activity against KPC-2 producing Klebsiella pneumoniae isolate 212232 after 18 hrs in presence of BPL by CLSI broth microdilution method; settings: isolate 212232, 18 h; outline: as §1
Pseudomonas aeruginosa [8] = assay: Selectivity index, ratio of MIC for against IMP-4 producing Pseudomonas aeruginosa isolate 209471 to MIC for against IMP-4 producing Pseudomonas aeruginosa isolate 209471 in presence of BPL
Escherichia coli [9] = assay: Antibacterial activity against extended-spectrum beta-lactamase producing Escherichia coli isolate 209285 after 18 hrs by CLSI broth microdilution method; settings: isolate 209285, 18 h
Klebsiella pneumoniae [10] = assay: Antibacterial activity against KPC-2 producing Klebsiella pneumoniae isolate 209735 after 18 hrs in presence of BPL by CLSI broth microdilution method; settings: isolate 209735, 18 h; outline: as §1
Escherichia coli [11] = assay: Selectivity index, ratio of MIC for against extended-spectrum beta-lactamase producing Escherichia coli isolate 208687 to MIC for extended-spectrum beta-lactamase producing Escherichia coli isolate 208687 in presence of BPL
Pseudomonas aeruginosa [12] = assay: Antibacterial activity against IMP-4 producing Pseudomonas aeruginosa isolate 207272 after 18 hrs in presence of BPL by CLSI broth microdilution method; settings: isolate 207272, 18 h; outline: as §1
Escherichia coli [13] = assay: Selectivity index, ratio of MIC for against extended-spectrum beta-lactamase producing Escherichia coli isolate 106342 to MIC for extended-spectrum beta-lactamase producing Escherichia coli isolate 106342 in presence of BPL
Pseudomonas aeruginosa [14] = assay: Selectivity index, ratio of MIC for against IMP-4 producing Pseudomonas aeruginosa isolate 207272 to MIC for against IMP-4 producing Pseudomonas aeruginosa isolate 207272 in presence of BPL
Pseudomonas aeruginosa [15] = assay: Antibacterial activity against IMP-4 producing Pseudomonas aeruginosa isolate 209321 after 18 hrs in presence of BPL by CLSI broth microdilution method; settings: isolate 209321, 18 h; outline: as §1
Escherichia coli [16] = assay: Antibacterial activity against extended-spectrum beta-lactamase producing Escherichia coli isolate 106342 after 18 hrs by CLSI broth microdilution method; settings: isolate 106342, 18 h
Klebsiella pneumoniae [17] = assay: Selectivity index, ratio of MIC for against KPC-2 producing Klebsiella pneumoniae isolate 209735 to MIC for against KPC-2 producing Klebsiella pneumoniae isolate 209735 in presence of BPL
Pseudomonas aeruginosa [18] = assay: Antibacterial activity against IMP-4 producing Pseudomonas aeruginosa isolate 209471 after 18 hrs in presence of BPL by CLSI broth microdilution method; settings: isolate 209471, 18 h; outline: as §1
Pseudomonas aeruginosa [19] = assay: Selectivity index, ratio of MIC for against IMP-4 producing Pseudomonas aeruginosa isolate 212886 to MIC for against IMP-4 producing Pseudomonas aeruginosa isolate 212886 in presence of BPL
Pseudomonas aeruginosa [20] = assay: Antibacterial activity against IMP-4 producing Pseudomonas aeruginosa isolate 212886 after 18 hrs by CLSI broth microdilution method; settings: isolate 212886, 18 h
Pseudomonas aeruginosa [21] = assay: Antibacterial activity against IMP-4 producing Pseudomonas aeruginosa isolate 209471 after 18 hrs by CLSI broth microdilution method; settings: isolate 209471, 18 h
Pseudomonas aeruginosa [22] = assay: Antibacterial activity against IMP-4 producing Pseudomonas aeruginosa isolate 212886 after 18 hrs in presence of BPL by CLSI broth microdilution method; settings: isolate 212886, 18 h; outline: as §1
Klebsiella pneumoniae [23] = assay: Antibacterial activity against KPC-2 producing Klebsiella pneumoniae isolate 212229 after 18 hrs by CLSI broth microdilution method; settings: isolate 212229, 18 h
Pseudomonas aeruginosa [24] = assay: Antibacterial activity against IMP-4 producing Pseudomonas aeruginosa isolate 208247 after 18 hrs by CLSI broth microdilution method; settings: isolate 208247, 18 h
Klebsiella pneumoniae [25] = assay: Selectivity index, ratio of MIC for against KPC-2 producing Klebsiella pneumoniae isolate 212232 to MIC for against KPC-2 producing Klebsiella pneumoniae isolate 212232 in presence of BPL
Pseudomonas aeruginosa [26] = assay: Selectivity index, ratio of MIC for against IMP-4 producing Pseudomonas aeruginosa isolate 208247 to MIC for against IMP-4 producing Pseudomonas aeruginosa isolate 208247 in presence of BPL
Escherichia coli [27] = assay: Antibacterial activity against extended-spectrum beta-lactamase producing Escherichia coli isolate 208687 after 18 hrs by CLSI broth microdilution method; settings: isolate 208687, 18 h
Escherichia coli [28] = assay: Selectivity index, ratio of MIC for against extended-spectrum beta-lactamase producing Escherichia coli isolate 212648 to MIC for extended-spectrum beta-lactamase producing Escherichia coli isolate 212648 in presence of BPL
Klebsiella pneumoniae [29] = assay: Selectivity index, ratio of MIC for against KPC-2 producing Klebsiella pneumoniae isolate 212423 to MIC for against KPC-2 producing Klebsiella pneumoniae isolate 212423 in presence of BPL
Escherichia coli [30] = assay: Antibacterial activity against extended-spectrum beta-lactamase producing Escherichia coli isolate 212648 after 18 hrs in presence of BPL by CLSI broth microdilution method; settings: isolate 212648, 18 h; outline: as §1
Klebsiella pneumoniae [31] = assay: Antibacterial activity against KPC-2 producing Klebsiella pneumoniae isolate 212423 after 18 hrs by CLSI broth microdilution method; settings: isolate 212423, 18 h
Klebsiella pneumoniae [32] = assay: Antibacterial activity against KPC-2 producing Klebsiella pneumoniae isolate 209735 after 18 hrs by CLSI broth microdilution method; settings: isolate 209735, 18 h
Pseudomonas aeruginosa [33] = assay: Antibacterial activity against IMP-4 producing Pseudomonas aeruginosa isolate 208247 after 18 hrs in presence of BPL by CLSI broth microdilution method; settings: isolate 208247, 18 h; outline: as §1
Escherichia coli [34] = assay: Antibacterial activity against extended-spectrum beta-lactamase producing Escherichia coli isolate 209285 after 18 hrs in presence of BPL by CLSI broth microdilution method; settings: isolate 209285, 18 h; outline: as §1
Escherichia coli [35] = assay: Antibacterial activity against Escherichia coli isolate 210737 after 18 hrs by CLSI broth microdilution method; settings: isolate 210737, 18 h
Escherichia coli [36] = assay: Selectivity index, ratio of MIC for against extended-spectrum beta-lactamase producing Escherichia coli isolate 209285 to MIC for extended-spectrum beta-lactamase producing Escherichia coli isolate 209285 in presence of BPL
Escherichia coli [37] = assay: Antibacterial activity against extended-spectrum beta-lactamase producing Escherichia coli isolate 212648 after 18 hrs by CLSI broth microdilution method; settings: isolate 212648, 18 h
Escherichia coli [38] = assay: Antibacterial activity against Escherichia coli isolate 210737 after 18 hrs in presence of BPL by CLSI broth microdilution method; settings: isolate 210737, 18 h; outline: as §1
Escherichia coli [39] = assay: Selectivity index, ratio of MIC for against Escherichia coli isolate 210737 to MIC for Escherichia coli isolate 210737 in presence of BPL
Pseudomonas aeruginosa [40] = assay: Antibacterial activity against IMP-4 producing Pseudomonas aeruginosa isolate 209321 after 18 hrs by CLSI broth microdilution method; settings: isolate 209321, 18 h
Klebsiella pneumoniae [41] = assay: Antibacterial activity against KPC-2 producing Klebsiella pneumoniae isolate 209632 after 18 hrs by CLSI broth microdilution method; settings: isolate 209632, 18 h
Klebsiella pneumoniae [42] = assay: Antibacterial activity against KPC-2 producing Klebsiella pneumoniae isolate 212229 after 18 hrs in presence of BPL by CLSI broth microdilution method; settings: isolate 212229, 18 h; outline: as §1
Escherichia coli [43] = assay: Antibacterial activity against extended-spectrum beta-lactamase producing Escherichia coli isolate 106342 after 18 hrs in presence of BPL by CLSI broth microdilution method; settings: isolate 106342, 18 h; outline: as §1
Escherichia coli [44] = assay: Antibacterial activity against extended-spectrum beta-lactamase producing Escherichia coli isolate 208687 after 18 hrs in presence of BPL by CLSI broth microdilution method; settings: isolate 208687, 18 h; outline: as §1

MIC (Klebsiella pneumoniae [1]): 2 µg/mL (≈ 2.91 µM)
MIC (Klebsiella pneumoniae [4]): 1 µg/mL
MIC (Klebsiella pneumoniae [5]): 2 µg/mL
MIC (Pseudomonas aeruginosa [6]): 64 µg/mL (≈ 93.1 µM)
MIC (Klebsiella pneumoniae [7]): 0.25 µg/mL
MIC (Escherichia coli [9]): 4 µg/mL (≈ 5.82 µM)
MIC (Klebsiella pneumoniae [10]): 2 µg/mL
MIC (Pseudomonas aeruginosa [12]): 64 µg/mL
MIC (Pseudomonas aeruginosa [15]): > 64 µg/mL
MIC (Escherichia coli [16]): 4 µg/mL (≈ 5.82 µM)
MIC (Pseudomonas aeruginosa [18]): 64 µg/mL
MIC (Pseudomonas aeruginosa [20]): > 64 µg/mL
MIC (Pseudomonas aeruginosa [21]): 64 µg/mL (≈ 93.1 µM)
MIC (Pseudomonas aeruginosa [22]): 32 µg/mL
MIC (Klebsiella pneumoniae [23]): 4 µg/mL (≈ 5.82 µM)
MIC (Pseudomonas aeruginosa [24]): 64 µg/mL (≈ 93.1 µM)
MIC (Escherichia coli [27]): 4 µg/mL (≈ 5.82 µM)
MIC (Escherichia coli [30]): 1 µg/mL
MIC (Klebsiella pneumoniae [31]): 4 µg/mL (≈ 5.82 µM)
MIC (Klebsiella pneumoniae [32]): 4 µg/mL (≈ 5.82 µM)
MIC (Pseudomonas aeruginosa [33]): 64 µg/mL
MIC (Escherichia coli [34]): 4 µg/mL
MIC (Escherichia coli [35]): 2 µg/mL (≈ 2.91 µM)
MIC (Escherichia coli [37]): 4 µg/mL (≈ 5.82 µM)
MIC (Escherichia coli [38]): 1 µg/mL
MIC (Pseudomonas aeruginosa [40]): > 64 µg/mL
MIC (Klebsiella pneumoniae [41]): 2 µg/mL (≈ 2.91 µM)
MIC (Klebsiella pneumoniae [42]): 1 µg/mL
MIC (Escherichia coli [43]): 2 µg/mL
MIC (Escherichia coli [44]): 1 µg/mL
Compound: CC(C)C(O/N=C(\C(=O)N[C@@H]1C(=O)N(S(=O)(=O)O)[C@@H]1CSc1nc(=O)c(O)nn1C)c1csc(N)n1)c1cc(=O)c(O)cn1O (some centres undefined)
Selectivity Index (Klebsiella pneumoniae [2]): 2
Selectivity Index (Klebsiella pneumoniae [3]): 4
Selectivity Index (Pseudomonas aeruginosa [8]): 1
Selectivity Index (Escherichia coli [11]): 4
Selectivity Index (Escherichia coli [13]): 2
Selectivity Index (Pseudomonas aeruginosa [14]): 1
Selectivity Index (Klebsiella pneumoniae [17]): 2
Selectivity Index (Pseudomonas aeruginosa [19]): >2
Selectivity Index (Klebsiella pneumoniae [25]): 8
Selectivity Index (Pseudomonas aeruginosa [26]): 1
Selectivity Index (Escherichia coli [28]): 4
Selectivity Index (Klebsiella pneumoniae [29]): 2
Selectivity Index (Escherichia coli [36]): 1
Selectivity Index (Escherichia coli [39]): 2
